# Statin myotox sup = suppressors of simvastatin-induced myotoxicity in C2C12 myotubes | rescue of ATP level, % at 7.49 µM | ATP luminescence, 48 h; scaled: DMSO 0, geranylgeraniol control 100 | AID 602340 | 0.78% of 330,000 active;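 active means mean ATP rescue above about 67%, or every replicate alone reaching that limit, limit read from the data, passing the limit was not always enough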;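 further: myotubes were challenged with 10 µM simvastatin during compound exposure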
# CDK5 inh = inhibitors of human CDK5/p35 kinase; Recombinant CDK5/p35, ADP-Glo luminescence, 60 min; AID 488839; Q00535+Q15078; 0.01% of 330,000 active; inhibition, % at 10 µM;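 active means highest replicate inhibition of at least 50% and at least 75% of replicates reaching 50%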;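 further: plate controls were DMSO neutral control for no effect and GW8510 at 10 µM for full effect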
# Target sequence (Q00535 whole entry, looked up): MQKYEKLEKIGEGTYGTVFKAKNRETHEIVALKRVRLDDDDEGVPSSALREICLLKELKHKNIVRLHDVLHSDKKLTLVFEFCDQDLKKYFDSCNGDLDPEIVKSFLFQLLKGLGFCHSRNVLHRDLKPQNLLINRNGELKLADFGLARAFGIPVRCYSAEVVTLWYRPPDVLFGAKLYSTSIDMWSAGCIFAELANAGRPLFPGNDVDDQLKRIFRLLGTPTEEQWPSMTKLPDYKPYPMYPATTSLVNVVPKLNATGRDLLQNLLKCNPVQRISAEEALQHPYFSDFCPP
# Target sequence (Q15078 whole entry, looked up): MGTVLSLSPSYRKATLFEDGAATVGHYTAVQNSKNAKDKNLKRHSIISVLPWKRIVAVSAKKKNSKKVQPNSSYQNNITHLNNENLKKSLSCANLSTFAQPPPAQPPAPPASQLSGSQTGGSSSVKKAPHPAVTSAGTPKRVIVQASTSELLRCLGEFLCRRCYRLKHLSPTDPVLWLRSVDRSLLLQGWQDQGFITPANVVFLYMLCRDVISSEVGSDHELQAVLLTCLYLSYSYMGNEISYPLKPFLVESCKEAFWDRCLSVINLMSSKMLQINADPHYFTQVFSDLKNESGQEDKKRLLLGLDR
# CAL PDZ FP-1 = blocks peptide binding to the human CAL PDZ domain. inhibition, % at 24.9 µM. purified CAL PDZ, TMR-peptide fluorescence polarization, 1 h. Q9HD26. 0.92% of 300,000 active;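 active means mean inhibition of at least 30% with at least half of replicates also reaching 30%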;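 further: 0% = DMSO neutral control and 100% = excess unlabeled competitor peptide PRC23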
# dFosB act = activators of mouse delta FosB homodimer. P13346. purified delta FosB, TAMRA-CDK5 oligo fluorescence polarization; percent of positive-control signal above neutral wells. activation, % at 25 µM. 0.99% of 340,000 active;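 active means mean activation above about 17%, with every replicate also reaching it, limit read from the data, passing the limit was not always enough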
# S100A4 inh HTS = inhibitors of human S100A4 binding to myosin IIA peptide | P26447 | S100A4/TAMRA-MyoIIA peptide fluorescence polarization | inhibition, % at 10.7 µM | 0.14% of 360,000 active | AID 652163;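 active means mean inhibition of at least 70% across replicates, with every replicate also reaching that level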
# Target sequence (P26447 whole entry, looked up): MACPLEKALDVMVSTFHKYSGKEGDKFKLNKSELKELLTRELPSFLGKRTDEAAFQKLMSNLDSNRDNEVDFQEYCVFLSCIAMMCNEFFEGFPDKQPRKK
#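 System – human S100A4 monomer protein, biochemical binding assay · Buffer or medium – Calcium-containing HEPES buffer, pH 7.2 · Timing – 5 min between mix addition and reading · Also added – TAMRA-labelled myosin IIA heavy-chain peptide probe, 5 nM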
# CAL PDZ FP-2 = blocks peptide binding to human CAL PDZ domain; Q9HD26; purified CAL PDZ, TMR-peptide fluorescence polarization, 1 h; inhibition, % at 20 µM; 0.02% of 330,000 active;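 active means highest replicate inhibition of at least 40%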;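 further: plate controls were DMSO neutral control wells for no effect and unlabeled competitor peptide control wells for full effect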
#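 Test system: tagged CAL PDZ domain / Buffer or medium: sodium phosphate/NaCl buffer pH 7.4 with TCEP, IgG, Thesit / Reagent: TMR-labelled reporter peptide T*-PRC34 bound in PDZ groove / Compound dosing: single point, 20 µM / Schedule: 1 h incubation at room temperature before polarization reading / Technique: fluorescence polarization (mP) / Benchmarks: unlabelled peptide, DMSO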
# * marks the source's active call; other numbers are inactive results; ? = inconclusive; . = not tested or not shown; + = active, no number. Compounds with a hit are over-represented: about 2% of the library has one in this group of screens.
SMILES,Statin myotox sup,CDK5 inh,CAL PDZ FP-1,dFosB act,S100A4 inh HTS,CAL PDZ FP-2
CCN(CC)CCOC(=O)c1ccc(N/C=C(/C#N)c2nc(-c3ccc(OC)c(OC)c3)cs2)cc1,.,1.4,-2.5,164.9*,-10.6,2.4
NC(=O)c1c(NC(=O)Cn2nc(C(=O)O)c3ccccc3c2=O)sc2c1CCCC2,-6.2,-0.7,-2.4,90.6*,-10.8,0.4
CO[C@H]1CN(C)C(=O)c2cc(NS(=O)(=O)c3ccc(F)cc3)ccc2OC[C@H](C)NC[C@H]1C,11.2,.,.,.,0.7,.
N#Cc1ccccc1/C=N/Nc1nc(-c2ccccc2)c2cc(Br)ccc2n1,98.9*,1.2,-5.3,?,.,-1.2
Cc1[nH]c2ccccc2c1/C=N\NC(=O)c1ccco1,-9.8,0.1,0.4,-13.1,-2.4,-2.4
CCc1cccc(NC(=O)c2ccc(CNc3c(N4CCCC4)c(=O)c3=O)cc2)c1,100.0*,1.3,-0.5,-8.9,0.5,0.7
CC(C)c1cc(C(=O)N2CCCC(N3CCN(c4ccc(F)cc4)CC3)C2)no1 (stereo unspecified),-8.3,-0.3,56.8*,-5.2,-2.7,-0.8
O=c1oc2cc(OCc3c(F)c(F)c(F)c(F)c3F)ccc2cc1-c1ccccn1,.,1.1,3.3,-3.7,-1.3,0.3
O=C1C=CC(c2ccccc2)(c2ccccc2)CC1,-3.0,-1.2,38.0*,-4.8,2.9,0.4
CSCCC(NC(=O)COc1ccccc1)C(=O)N1CCC(C(N)=O)CC1 (stereo unspecified),-6.5,-1.2,-3.5,-3.3,-1.6,0.2
O=C(Nc1cccc(-c2nc3ccccc3[nH]2)c1)c1cccc(NC(=O)c2ccco2)c1,-82.5,0.8,.,-38.5,.,-3.6
NC(=S)N=Nc1ccc(NN=C(N)N)cc1,-6.4,4.3,0.3,29.1*,12.5,0.1
O=C(CSc1nnc2ccccn12)NNC(=O)c1ccc(Cl)cc1,25.4,1.4,1.3,0.4,2.3,-0.3
CCOC(=O)N1CCN(C(=O)CSCC(=O)Nc2nc(-c3ccc4c(c3)OCO4)cs2)CC1,122.0*,0.0,1.5,-3.8,.,-0.6
COc1ccc(CCNC(=O)c2ccc(-c3cccc([N+](=O)[O-])c3)o2)cc1OC,.,0.8,1.1,-16.8,7.5,-1.4
Cc1ccc(NC(=O)COc2ccc(S(=O)(=O)N3CCOCC3)cc2)cc1,151.6*,-0.9,-7.1,-4.4,.,0.1
CN1CCC(OC(=O)COc2ccc(F)cc2)CC1,9.0,-0.3,47.3*,4.0,3.5,11.2
Cc1c(NC(=O)c2cc(-c3ccc(O)cc3)on2)c(=O)n(-c2ccccc2)n1C,14.2,2.4,34.9*,-6.5,1.1,-1.3
COc1cccc(C(C(=O)NC(C)(C)C)N(C(=O)CCC(=O)Nc2cc(C)on2)C(C)C)c1OC (stereo unspecified),.,1.8,-2.6,-2.8,.,-3.7
N/C(=N\c1nc(CSc2ccccn2)cc(=O)[nH]1)Nc1ccc(Cl)cc1Cl,-39.5,-0.4,78.3*,-9.6,15.2,0.0
O=c1c(/C=N/O)coc2ccc3ccccc3c12,-2.4,0.4,10.9,-24.3,.,-3.4
Cn1cc(C(=O)C(=O)N2CCCc3ccccc32)c2ccccc21,.,-0.8,34.1*,-6.3,-22.8,-4.2
COCC1CCN(C(=O)c2ccc3oc(CCCc4ccccc4)nc3c2)C1 (stereo unspecified),-3.1,0.5,-2.5,-7.5,-1.4,+
Cc1cc(NC(=O)C2CC2)ccc1NC(=O)c1cccs1,-0.5,-0.7,.,-3.0,-5.9,-0.7
Cc1ccc(Nc2nc(N)c(C#N)c(CC#N)c2C#N)cc1,.,1.1,-3.8,9.7,-2.0,11.0
SMILES,Statin myotox sup,CDK5 inh,CAL PDZ FP-1,dFosB act,S100A4 inh HTS,CAL PDZ FP-2
CCC1(C)C2(C#N)C(N)=NC(OC)(OC)C12C#N (stereo unspecified),72.2*,1.0,-3.5,-1.3,.,-1.7
O=C(O)C1CC=CCC1C(=O)NC12CC3CC(CC(C3)C1)C2 (stereo unspecified),4.1,0.3,67.5*,3.2,.,0.2
Cc1nnc(NC(=O)CSc2nnc3c(n2)[nH]c2ccc(Br)cc23)s1,-8.3,3.2,.,153.4*,9.4,-0.2
Cc1ccc(C)c(NC(=O)/C(C#N)=C/c2cn(CC(=O)NCc3ccco3)c3ccccc23)c1,.,-2.3,43.7*,-6.8,7.3,-0.7
S=c1nccc(-c2ccc3c(c2)CCO3)[nH]1,.,0.3,-4.8,-5.3,-2.7,0.6
Cc1ccc(-c2nnc(N(C)C(=O)c3cccnc3)s2)cn1,-1.3,0.7,0.3,-5.1,.,-1.2
O=C1CSC(c2cn(-c3ccccc3)nc2-c2ccccc2)N1Cc1ccco1 (stereo unspecified),73.7*,0.5,1.4,-5.9,.,-0.1
COc1ccc(S(=O)(=O)Nc2cccc3c2O[C@H](CN(C)S(=O)(=O)c2ccc(Cl)cc2)[C@@H](C)CN([C@H](C)CO)C3=O)cc1,51.7,.,.,.,-5.8,.
C[C@@]12C(=O)Nc3ccc(Cl)cc3C(=O)N1[C@H]1c3cc(Br)ccc3OC[C@@H]1[C@@H]2c1ccccc1,2.7,-1.0,-0.8,-2.8,-2.1,-0.7
CC(Sc1nnc(Cc2ccccc2)o1)C(=O)NC1(C#N)CCCCC1 (stereo unspecified),-0.5,0.0,-0.4,1.3,-3.7,-0.8
COc1ccc(CCNC/C=C/c2ccccc2)cc1,-3.1,-1.6,50.8*,-12.2,2.0,-0.9
O=C(CCn1c(=S)[nH]c2cc3c(cc2c1=O)OCO3)NCc1ccccc1Cl,4.7,-3.9,-1.9,34.6*,-4.3,-2.0
Cc1nn(-c2cccc(Cl)c2)c2nc(C(F)(F)F)[nH]c(=O)c12,.,-0.2,43.2*,2.7,7.4,-2.1
CCn1nnc(NC(=O)Cc2ccc(Cl)cc2)n1,.,-1.1,102.3*,7.2,6.5,-0.7
CC(=O)/C(=C/Nc1ccc(Oc2ccccc2)cc1)c1ccccc1,.,-0.2,-4.9,-3.2,.,-0.4
O=C(O)/C=C/c1coc2ccc(F)cc2c1=O,.,-6.0,0.7,1.4,.,0.2
Cc1c(C)c2ccc(OCC(=O)NC3CCN(Cc4ccccc4)CC3)c(C)c2oc1=O,-4.5,0.5,2.1,-31.0,-5.2,-0.9
COc1cccc(NC(=O)N(C)C[C@@H]2OCc3ccccc3-c3c(n(C)c4ccccc34)C(=O)N([C@@H](C)CO)C[C@@H]2C)c1,12.1,.,.,.,97.1*,.
O=C(COC(=O)c1cnccn1)Nc1ncc(C(F)(F)F)cc1Cl,0.4,-0.4,54.5*,-1.4,-1.4,-1.2
COc1ccc(OCC(=O)Nc2cc(-c3nn(C)c(=O)c4ccccc34)ccc2OC)cc1,-29.9,-0.4,-0.3,-13.5,.,-3.6
CCCOc1ccc(C(=O)O)cc1,.,-2.6,76.5*,2.9,3.1,1.0
CCCNC(=O)Nc1ccc2c(c1)C(=O)N(C)C[C@H](OC)[C@@H](C)CN(Cc1ccccn1)[C@@H](C)CO2,11.8,.,.,.,.,.

# From PubChem BioAssay
